From article PMC3082041 (Cancer Chemotherapy and Pharmacology, 2010)

How the values were obtained:
[1] = Urinary excretion of TSU-68; format: in vivo, human (Japanese patients); conditions: any dose level
Procedure, shortened: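 Dosing was once daily on days 1 and 29 and bid on days 2–28. Drug measured by validated HPLC-UV (LLOQ 0.1 μg/mL). Excretion expressed as percentage of dose.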

[2] = tested on: plasma VEGF, E-selectin, tPA, VCAM-1, PAI-1, urine VEGF; experiment: Angiogenesis-related biomarkers in plasma and urine; format: in vivo, human (Japanese patients); conditions: 14 patients
[3] = tested on: tumor xenograft explants; conditions: athymic mice, many types of tumor; cited from earlier work

Cc1[nH]c(/C=C2\C(=O)Nc3ccccc32)c(C)c1CCC(=O)O [TSU-68, (Z)-3-[2,4-dimethyl-5-(2-oxo-1,2-dihydro-indol-3-ylidenemethyl)-1H-pyrrol-3-yl]-propionic acid]
Urinary excretion of TSU-68 [1]: below 1 % of dose
change of plasma VEGF, E-selectin, tPA and VCAM-1 [2]: not changed substantially
PAI-1, increase over the baseline ([2]; average): more than 20%
urine VEGF, increase over the baseline ([2]; average): more than 20%
PAI-1, average after treatment ([2]; baseline 24.3 ± 6.7 ng/ml): 29.5 ± 11.3 ng/mL
urine VEGF, average after treatment ([2]; baseline 96.6 ± 62.4 pg/ml): 132.1 ± 93.6 pg/mL
antitumor activity against tumor xenograft explants [3]: significant antitumor activity
